# According to ChEMBL document CHEMBL4765371, “Synthesis and evaluation of Na/K-ATP-ase inhibiting and cytotoxic in vitro activities of oleandrigenin and its selected 17β-(butenolidyl)- and 17β-(3-furyl)- analogues” (Eur J Med Chem, 2020):
# Calls of active or inactive are those of the source. The calls are words filed in the database; no cut-off is given here.
# Test system: CCRF-CEM
# Assay: Cytotoxicity against human CEM cells assessed as reduction in cell viability incubated for 72 hrs by resazurin assay
# Format: functional, cell-based
# Settings: not given
# Summary of the method: (§1)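 Cells (CEM, HeLa, MCF7, BJ fibroblasts) exposed to compounds for 72 h, viability read by resazurin staining. Values are means ± SD from at least three independent experiments run in triplicate.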
row,Structure (SMILES),IC50 [µM]
1,C[C@]12CC[C@H](O)C[C@H]1CC[C@@H]1[C@@H]2CC[C@]2(C)[C@@H](c3ccoc3)[C@@H](O)[C@H]3O[C@]132,> 50

# Test system: MCF7
# Assay: Cytotoxicity against human MCF7 cells assessed as reduction in cell viability incubated for 72 hrs by resazurin assay
# Format: functional, cell-based
# Settings: MCF7, 72 h
# Summary of the method: as §1
row,Structure (SMILES),IC50 [µM]
1,C[C@]12CC[C@H](O)C[C@H]1CC[C@@H]1[C@@H]2CC[C@]2(C)[C@@H](c3ccoc3)[C@@H](O)[C@H]3O[C@]132,> 50

# Test system: HeLa
# Assay: Cytotoxicity against human HeLa cells assessed as reduction in cell viability incubated for 72 hrs by resazurin assay
# Format: functional, cell-based
# Settings: not given
# Summary of the method: as §1
row,Structure (SMILES),IC50 [µM]
1,C[C@]12CC[C@H](O)C[C@H]1CC[C@@H]1[C@@H]2CC[C@]2(C)[C@@H](c3ccoc3)[C@@H](O)[C@H]3O[C@]132,> 50

# Test system: BJ
# Assay: Cytotoxicity against human BJ cells assessed as reduction in cell viability incubated for 72 hrs by resazurin assay
# Format: cell-based
# Settings: not given
# Summary of the method: as §1
row,Structure (SMILES),IC50 [µM]
1,C[C@]12CC[C@H](O)C[C@H]1CC[C@@H]1[C@@H]2CC[C@]2(C)[C@@H](c3ccoc3)[C@@H](O)[C@H]3O[C@]132,> 50

# Species on record: Sus scrofa
# Assay: Inhibition of porcine kidney Na+/K+ ATPase at 50 uM assessed as enzyme residual activity using ATP as substrate incubated for 2 mins followed by substrate addition and measured after 6 mins (reference value: 100 +/-3.16%)
# Format: tissue-based
# Settings: time 8.0 min
row,Structure (SMILES),Activity [%]
1,CO[C@H]1C[C@H](O[C@H]2CC[C@@]3(C)[C@H](CC[C@@H]4[C@@H]3CC[C@]3(C)[C@@H](C5=CC(=O)OC5)[C@@H](OC(C)=O)C[C@]43O)C2)O[C@@H](C)[C@@H]1O,59.2
2,CC(=O)O[C@H]1C[C@]2(O)[C@@H]3CC[C@@H]4C[C@@H](O)CC[C@]4(C)[C@H]3CC[C@]2(C)[C@H]1C1=CC(=O)OC1,64.8
3,C[C@]12CC[C@H](O)C[C@H]1CC[C@@H]1[C@@H]2CC[C@]2(C)[C@@H](c3ccoc3)[C@@H](O)[C@H]3O[C@]132,75.5

# Test system: HeLa
# Assay: Induction of cell cycle arrest in human HeLa cells assessed as decrease in accumulation of cells at G0/G1 phase at 1 to 10 uM incubated for 24 hrs by PI staining based flow cytometry analysis relative to control
# Format: functional
# Set-up: scale not given: the % may be the effect or the level left
# Settings: dose 1-10 µM
# Summary of the method: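 HeLa cells treated 24 h at 1 or 10 µM, then harvested, fixed and stained with propidium iodide. DNA content measured by flow cytometry and cells assigned to subG1 (apoptotic), G0/G1, S and G2/M. Compared with untreated and DMSO-only controls. Means of three independent experiments in triplicate; one-way ANOVA, p < 0.05.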
row,Structure (SMILES),Activity [%]
1,CC(=O)O[C@H]1C[C@]2(O)[C@@H]3CC[C@@H]4C[C@@H](O)CC[C@]4(C)[C@H]3CC[C@]2(C)[C@H]1C1=CC(=O)OC1,4.4

# Test system: HeLa
# Assay: Induction of apoptosis in human HeLa cells assessed as fold increase in caspase 3/7 activity at 1 to 10 uM incubated for 24 hrs by fluorescence based assay relative to control
# Format: functional
# Settings: dose 1-10 µM
row,Structure (SMILES),fold change (FC)
1,CC(=O)O[C@H]1C[C@]2(O)[C@@H]3CC[C@@H]4C[C@@H](O)CC[C@]4(C)[C@H]3CC[C@]2(C)[C@H]1C1=CC(=O)OC1,2

# Test system: HeLa
# Assay: Induction of apoptosis in human HeLa cells assessed as increase in PARP-1 cleavage at 10 uM incubated for 24 hrs by Western blotting analysis
# Format: functional, cell-based
# Settings: not given
# Summary of the method: (§2)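 HeLa cells treated 24 h at 1 and 10 µM. Lysates resolved by SDS-PAGE and immunoblotted for PARP-1, caspase-7 zymogen and fragment, Mcl-1, Bcl-2, p53, phospho-Rb, total Rb, phospho-Src (Tyr416) and total Src. β-actin used as loading control. Compared with untreated controls; three repeats.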
row,Structure (SMILES),Activity
1,CC(=O)O[C@H]1C[C@]2(O)[C@@H]3CC[C@@H]4C[C@@H](O)CC[C@]4(C)[C@H]3CC[C@]2(C)[C@H]1C1=CC(=O)OC1,Active

# Test system: HeLa
# Assay: Induction of apoptosis in human HeLa cells assessed as increase in caspase 7 fragmentation at 1 to 10 uM incubated for 24 hrs by Western blotting analysis
# Format: functional, cell-based
# Settings: dose 1-10 µM
# Summary of the method: as §2
row,Structure (SMILES),Activity
1,CC(=O)O[C@H]1C[C@]2(O)[C@@H]3CC[C@@H]4C[C@@H](O)CC[C@]4(C)[C@H]3CC[C@]2(C)[C@H]1C1=CC(=O)OC1,Active

# Test system: HeLa
# Assay: Induction of apoptosis in human HeLa cells assessed as reduction in Rb phosphorylation at 1 to 10 uM incubated for 24 hrs by Western blotting analysis
# Format: functional, cell-based
# Settings: dose 1-10 µM
# Summary of the method: as §2
row,Structure (SMILES),Activity
1,CC(=O)O[C@H]1C[C@]2(O)[C@@H]3CC[C@@H]4C[C@@H](O)CC[C@]4(C)[C@H]3CC[C@]2(C)[C@H]1C1=CC(=O)OC1,Active

# Test system: HeLa
# Assay: Induction of apoptosis in human HeLa cells assessed as reduction in Rb level at 1 to 10 uM incubated for 24 hrs by Western blotting analysis
# Format: functional, cell-based
# Settings: dose 1-10 µM
# Summary of the method: as §2
row,Structure (SMILES),Activity
1,CC(=O)O[C@H]1C[C@]2(O)[C@@H]3CC[C@@H]4C[C@@H](O)CC[C@]4(C)[C@H]3CC[C@]2(C)[C@H]1C1=CC(=O)OC1,Active

# Test system: HeLa
# Assay: Downregulation of p53 protein expression in human HeLa cells at 1 to 10 uM incubated for 24 hrs by Western blotting analysis
# Format: functional, cell-based
# Settings: dose 1-10 µM
# Summary of the method: as §2
row,Structure (SMILES),inhibition
1,CC(=O)O[C@H]1C[C@]2(O)[C@@H]3CC[C@@H]4C[C@@H](O)CC[C@]4(C)[C@H]3CC[C@]2(C)[C@H]1C1=CC(=O)OC1,Active
